The values below come from ChEMBL document CHEMBL1131033, “Selective endothelin A receptor antagonists. 4. Discovery and structure-activity relationships of stilbene acid and alcohol derivatives” (J Med Chem, 1998).

pIC50: −log10 of the molar value.

One test addresses T1, Endothelin-1 receptor (Rattus norvegicus, UniProt P26684).
T1 sequence (P26684 whole entry): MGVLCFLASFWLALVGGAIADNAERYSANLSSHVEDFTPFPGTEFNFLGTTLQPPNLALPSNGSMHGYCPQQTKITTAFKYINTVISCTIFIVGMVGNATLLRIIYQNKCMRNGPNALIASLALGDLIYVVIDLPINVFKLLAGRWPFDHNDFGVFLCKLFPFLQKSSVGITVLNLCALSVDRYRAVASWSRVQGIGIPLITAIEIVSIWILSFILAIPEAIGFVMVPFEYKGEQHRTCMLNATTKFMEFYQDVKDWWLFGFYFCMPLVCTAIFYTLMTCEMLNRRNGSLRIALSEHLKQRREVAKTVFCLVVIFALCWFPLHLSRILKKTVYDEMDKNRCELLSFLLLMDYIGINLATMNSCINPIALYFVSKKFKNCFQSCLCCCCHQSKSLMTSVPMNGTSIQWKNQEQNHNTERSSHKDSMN
Put plainly: Concentration required to inhibit 50% Et-1 binding to endothelin A receptor in rat A-10 cells. The test is classed as cell-based, A10. Put shortly: (§1)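 Rat aortic smooth muscle A10 cells grown to confluence in DMEM with 10% FBS, harvested, and frozen. Nonspecific binding defined with 500 nM unlabeled ET-1. Bound ligand separated by vacuum filtration and gamma-counted. IC50 from curve fitting, usually in duplicate.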

In test [1] the target is T2, Endothelin-1 receptor (Rattus norvegicus) (UniProt P26684).
T2 sequence (whole entry): T1 sequence (P26684 whole entry)
Put plainly: Concentration required to inhibit 50% Et-1 binding to Endothelin A receptor in rat A-10 cells. In kind it is cell-based. Also noted: concentration or dose not given beside the values. The conditions noted are these: A10; concentration not given here. Put shortly:
as §1

By pIC50 is commonly meant the IC50 on a negative log10 scale, so that one unit is a factor of ten. As to `N#Cc1ccc(OCc2ccsc2)cc1/C=C(/C(=O)O)c1ccccc1Cl`, the negative-log IC50 (pIC50) on Endothelin-1 receptor is 6.70. By inhibition is commonly meant the share of the control response that was lost under treatment. `COc1ccc(C#N)c(/C=C(/C(=O)O)c2ccccc2)c1` gave an inhibition in test [1] of less than 20%. On Endothelin-1 receptor, `O=C(O)/C(=C/c1cc(OCc2ccsc2)ccc1Br)c1ccccc1` had a pIC50 of 6.15.

`N#Cc1ccc(OCc2ccc3c(c2)OCO3)cc1/C=C(/C(=O)O)c1ccccc1` gave a pIC50 on Endothelin-1 receptor of 5.89.

On Endothelin-1 receptor, `O=C(O)/C(=C/c1cc(OCc2ccsc2)ccc1[N+](=O)[O-])c1ccccc1` showed a pIC50 of 6.30. Same read-out and setting: then `O=[N+]([O-])c1ccc(OCc2ccsc2)cc1/C=C(/CO)c1ccccc1Cl`, with 6.40; and `COc1cccc(/C(=C\c2cc(OCc3ccsc3)ccc2C#N)C(=O)O)c1`, with 5.96; and `N#Cc1ccc(OCc2ccsc2)cc1/C=C(/C(=O)O)c1ccc2c(c1)OCO2`, with 6.70. `Nc1ccc(OCc2ccsc2)cc1/C=C(/C(=O)O)c1ccccc1F` came in with an inhibition in test [1] of less than 20%. For the molecule `COc1ccc(/C(=C\c2cc(OCc3ccsc3)ccc2C#N)C(=O)O)cc1`, the inhibition in test [1] is less than 20%. For `O=C(O)/C(=C/c1cc(OCc2ccsc2)ccc1[N+](=O)[O-])c1ccccc1Cl`, the pIC50 on Endothelin-1 receptor was 5.89.

Consider `N#Cc1ccc(OCc2ccsc2)cc1/C=C(/CCC(=O)O)c1ccccc1`, for which the pIC50 at Endothelin-1 receptor was 6.15. In test [1], `COC/C(=C/c1cc(OCc2ccsc2)ccc1C#N)c1ccccc1C` yielded an inhibition of less than 20%. As for `O=[N+]([O-])c1ccc(OCc2ccsc2)cc1/C=C(/CO)c1ccccc1`, the pIC50 at Endothelin-1 receptor is 5.85. On Endothelin-1 receptor, `O=C(O)/C(=C/c1cc(OCc2ccsc2)ccc1[N+](=O)[O-])c1c(F)cccc1Cl` had a pIC50 of 5.70. At Endothelin-1 receptor, `O=C(O)/C(=C/c1cc(OCc2ccccc2)ccc1[N+](=O)[O-])c1ccccc1` gave a pIC50 of 6.22. For the molecule `N#Cc1ccc(OCc2cccnc2)cc1/C=C(/C(=O)O)c1ccccc1`, the pIC50 on Endothelin-1 receptor was 6.82. The molecule `O=C(O)/C(=C/c1cc(OCc2ccsc2)ccc1[N+](=O)[O-])c1ccccc1F` showed a pIC50 at Endothelin-1 receptor of 6.22. For `Cc1ccccc1/C(=C\c1cc(OCc2ccsc2)ccc1C#N)CO`, the negative logarithm of the IC50 (pIC50) at Endothelin-1 receptor is 6.52. Still for that read-out and setting: then `O=C(O)CC/C(=C/c1cccc(OCc2ccccc2)c1)c1ccccc1`, with 5.28; and `O=C(O)CCC(Oc1cccc(OCc2ccccc2)c1)c1ccccc1` (stereo not given), with 5.70; and `N#Cc1ccc(OCc2ccsc2)cc1/C=C(/CO)c1ccccc1`, with 6.10. Take `Cc1ccccc1/C(=C\c1cc(OCc2ccsc2)ccc1C#N)C(=O)O`: the pIC50 on Endothelin-1 receptor was 6.52. The molecule `O=C(O)/C(=C/c1cccc(OCc2ccccc2)c1)c1ccccc1` gave a pIC50 on Endothelin-1 receptor of 5.22. As to `OC/C(=C/c1cc(OCc2ccsc2)ccc1Br)c1ccccc1`, the pIC50 at Endothelin-1 receptor is 5.68.
